Test results as given in ChEMBL document CHEMBL2375278, “Small-molecule inhibitors of cathepsin L incorporating functionalized ring-fused molecular frameworks” (Bioorg Med Chem Lett, 2013).

Key:
[1] = molecular target: Cathepsin B (Homo sapiens, UniProt P07858); test: Inhibition of human liver Cathepsin B using Z-Arg-Arg-aminomethylcoumarin as substrate incubated for 5 mins prior to substrate addition measured for 5 mins by fluorometric analysis
In short: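 Assay run with 2% DMSO in the well and a five-minute pre-incubation before substrate. Substrate was used at 60 µM. Activity is reported as IC₅₀ (nM).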

[2] = molecular target: Procathepsin L (Homo sapiens, UniProt P07711); test: Inhibition of human liver Cathepsin L using Z-Phe-Arg-aminomethylcoumarin as substrate incubated for 5 mins prior to substrate addition measured for 5 mins by fluorometric analysis
In short: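 Assay run with 2% DMSO in the well and a five-minute pre-incubation before substrate. Substrate was used at 50 µM. Activity is reported as IC₅₀ (nM).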

[3] = species on record: Homo sapiens; test: Selectivity ratio of IC50 for human liver Cathepsin B to IC50 for human liver Cathepsin L

Chain of Procathepsin L (P07711 whole entry): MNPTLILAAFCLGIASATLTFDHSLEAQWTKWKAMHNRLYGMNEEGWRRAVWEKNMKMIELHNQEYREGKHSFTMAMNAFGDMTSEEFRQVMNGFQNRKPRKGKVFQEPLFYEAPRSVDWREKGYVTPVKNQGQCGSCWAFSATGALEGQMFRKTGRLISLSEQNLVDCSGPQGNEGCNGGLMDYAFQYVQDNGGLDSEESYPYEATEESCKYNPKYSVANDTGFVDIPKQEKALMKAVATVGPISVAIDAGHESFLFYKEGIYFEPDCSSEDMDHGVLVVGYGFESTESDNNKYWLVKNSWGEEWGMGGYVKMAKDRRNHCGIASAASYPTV

SMILES | IC50 [1] | IC50 [2] | Ratio IC50 [3]
CN1CC/C(=N\NC(N)=S)c2cc(Br)ccc21 | > 10 µM | > 10 µM | –
COc1ccc2c(c1)/C(=N/NC(N)=S)CCC2 | > 10 µM | > 10 µM | –
NC(=S)N/N=C1\CCNc2c1cc([N+](=O)[O-])cc2[N+](=O)[O-] | > 10 µM | 0.338 µM | > 20
COc1cccc2c1CCC/C2=N\NC(N)=S | > 10 µM | > 10 µM | –
CC(=O)N1CC/C(=N\NC(N)=S)c2ccccc21 | > 10 µM | > 10 µM | –
NC(=S)N/N=C1\CCCSc2cc(F)c(F)cc21 | > 10 µM | ≥ 10 µM | –
NC(=S)N/N=C1\CCNc2ccccc21 | > 10 µM | > 10 µM | –
COc1ccc2c(c1)CCC/C2=N\NC(N)=S | > 10 µM | > 10 µM | –
NC(=S)N/N=C1\CC[S+]([O-])c2ccc([N+](=O)[O-])cc21 (configuration not stated) | > 10 µM | 1.74 µM | > 5.7
N=C(N)N/N=C1\CCS(=O)(=O)c2ccc([N+](=O)[O-])cc21 | > 10 µM | > 10 µM | –
N=C(N)N/N=C1\CCSc2ccc([N+](=O)[O-])cc21 | > 10 µM | > 10 µM | –
NC(=S)N/N=C1\CCN([N+](=O)[O-])c2ccccc21 | > 10 µM | > 10 µM | –
NC(=S)N/N=C1\CCCS(=O)(=O)c2ccc([N+](=O)[O-])cc21 | > 10 µM | > 10 µM | –
NC(=S)N/N=C1\CC(Nc2ccccc2)c2ccc(Br)cc21 (configuration not stated) | > 10 µM | > 10 µM | –
NC(=S)N/N=C1\CCOc2ccc(Cl)cc21 | > 10 µM | 0.369 µM | > 20
NC(=S)N/N=C1\CCc2ccc(Br)cc21 | > 10 µM | > 10 µM | –
NC(=S)N/N=C1\CCN([N+](=O)[O-])c2ccc([N+](=O)[O-])cc21 | > 10 µM | 0.228 µM | > 20
NC(=S)N/N=C1\CCNc2c(Cc3ccccc3)cccc21 | > 10 µM | > 10 µM | –
NC(=S)N/N=C1\CCCSc2ccc([N+](=O)[O-])cc21 | > 10 µM | 0.658 µM | > 15.2
NC(=S)N/N=C1\CCc2ccccc2C1 | > 10 µM | > 10 µM | –
NC(=S)N/N=C1\CCNc2ccc(Br)cc21 | > 10 µM | 0.164 µM | > 20
NC(=S)N/N=C1\CCCS(=O)(=O)c2cc(F)c(F)cc21 | > 10 µM | > 10 µM | –
NC(=S)N/N=C1\CCNc2ccc([N+](=O)[O-])cc21 | > 10 µM | 0.449 µM | > 20
NC(=S)N/N=C1\CC(c2ccccc2)Oc2ccccc21 (configuration not stated) | > 10 µM | > 10 µM | –
NC(=S)N/N=C1\CCCCc2ccccc21 | > 10 µM | > 10 µM | –
CS(=O)(=O)c1ccc2c(c1)/C(=N/NC(N)=S)CCS2(=O)=O | > 10 µM | > 10 µM | –
NC(=S)N/N=C1\CCCc2c(O)cccc21 | > 10 µM | > 10 µM | –
NC(=S)N/N=C1\CCS(=O)(=O)c2ccc(N)cc21 | > 10 µM | > 10 µM | –
NC(=S)N/N=C1\CCCc2cc(N)ccc21 | > 10 µM | > 10 µM | –
NC(=S)NN=C1c2cc([N+](=O)[O-])ccc2-c2ccc([N+](=O)[O-])cc21 | > 10 µM | > 10 µM | –
